Common to all, as to format: functional
Assay [1] concerns Staphylococcus aureus. Briefly: Antimicrobial activity against Staphylococcus aureus at 1 ug/mL after 48 hrs by cup plate agar diffusion method. The note with it: read-out: IZ. In outline:
(§1)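 Cup plate agar diffusion. Compounds dissolved in DMSO at 1 µg/mL. Plates incubated 48 h at 37 °C, then inhibition zone diameter measured in mm. DMSO served as solvent control and ampicillin as reference.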
For orientation: Agar diffusion results depend on both activity and mobility in agar.

Assay [2] concerns MCF7. In words: Cytotoxicity against human MCF7 cells assessed as inhibition of cell viability at 25 ug/mL after 48 hrs by MTT assay. The note with it: MCF7, 48 h. In outline: (§2)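 MCF7 cells kept in DMEM with 10% FBS, 2 mM L-glutamine and antibiotics at 37 °C, 5% CO2. Cells plated at 0.5 × 10⁵ per well in serum-free medium and exposed for 48 h to DMSO-dissolved compound (25, 50, 100 µg/mL). MTT then added for 4 h and formazan dissolved in acidified isopropanol. Absorbance read at 570 nm in triplicate, expressed as % viability versus untreated cells.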
(In general: Tetrazolium assays rely on reduction of a dye to a coloured formazan, in cell work by metabolically active cells.)

Assay [3] concerns Escherichia coli. Briefly: Antimicrobial activity against Escherichia coli at 1 ug/mL after 48 hrs by cup plate agar diffusion method. To be noted: read-out: IZ. The method, boiled down: as §1
For assay [4], the system named is MCF7. In words: Cytotoxicity against human MCF7 cells assessed as inhibition of cell viability at 50 ug/mL after 48 hrs by MTT assay. The note with it: MCF7, 48 h. The method, boiled down:
as §2

For assay [5], the system named is Pseudomonas aeruginosa. Briefly: Antimicrobial activity against Pseudomonas aeruginosa at 1 ug/mL after 48 hrs by cup plate agar diffusion method. To be noted: read-out: IZ. In outline: as §1
Assay [6] deals with MCF7. Briefly: Cytotoxicity against human MCF7 cells assessed as inhibition of cell viability at 100 ug/mL after 48 hrs by MTT assay. The note with it: MCF7, 48 h. The method, boiled down: as §2
Assay [7] relates to Bacillus subtilis. Briefly: Antimicrobial activity against Bacillus subtilis at 1 ug/mL after 48 hrs by cup plate agar diffusion method. The note with it: read-out: IZ. In outline:
as §1

One may read the inhibition as the drop in the measured response relative to a control, in per cent. Turning to `CC(=O)OC[C@H]1O[C@@H](Oc2nc(-c3cccs3)cc(-c3ccc(Cl)cc3)c2C#N)[C@H](OC(C)=O)[C@@H]1OC(C)=O`, the zone of inhibition at 1 µg/mL was determined as 9 mm in assay [1], 3 mm in assay [3], 25 mm in assay [5] and 8 mm in assay [7]. Besides, the inhibition at 25 µg/mL in assay [2] was 2%. In assay [4], the inhibition at 50 µg/mL amounted to 7%. Further, the inhibition at 100 µg/mL in assay [6] was 12%.
Turning to `N#Cc1c(-c2ccc(Cl)cc2)cc(-c2cccs2)nc1O[C@@H]1O[C@H](CO)[C@@H](O)[C@H](O)[C@H]1O`, the zone of inhibition at 1 µg/mL in assay [1] was 3 mm; in assay [3], 0 mm; in assay [5], 0 mm; in assay [7], 1 mm. In addition, the inhibition at 25 µg/mL in assay [2] was 0%. In addition, in assay [4], the inhibition at 50 µg/mL amounted to 0%. Also, the inhibition at 100 µg/mL in assay [6] stood at 0%.
Turning to `N#Cc1c(-c2ccc(Cl)cc2)cc(-c2cccs2)nc1O[C@@H]1O[C@H](CO)[C@@H](O)[C@H]1O`, the zone of inhibition at 1 µg/mL in assay [1] was 10 mm; in assay [3], 6 mm; in assay [5], 28 mm; in assay [7] it was 7 mm. The inhibition at 25 µg/mL in assay [2] was 0%. Further, the inhibition at 50 µg/mL in assay [4] came out at 0%. Also, in assay [6], the inhibition at 100 µg/mL turned out to be 0%.
As to `CC(=O)OC[C@H]1O[C@@H](Oc2nc(-c3cccs3)cc(-c3ccc(Cl)cc3)c2C#N)[C@H](OC(C)=O)[C@@H](OC(C)=O)[C@H]1OC(C)=O`, the zone of inhibition at 1 µg/mL is 12 mm in assay [1], 5 mm in assay [3], 26 mm in assay [5] and 10 mm in assay [7]. Further, the inhibition at 25 µg/mL in assay [2] came out at 0%. The inhibition at 50 µg/mL in assay [4] stood at 5%. Besides, the inhibition at 100 µg/mL in assay [6] amounted to 20%.
On to `CC(=O)OC[C@H]1O[C@@H](O[C@H]2[C@H](OC(C)=O)[C@@H](OC(C)=O)[C@H](Oc3nc(-c4cccs4)cc(-c4ccc(Cl)cc4)c3C#N)O[C@@H]2COC(C)=O)[C@H](OC(C)=O)[C@@H](OC(C)=O)[C@H]1OC(C)=O`, for which the inhibition at 25 µg/mL in assay [2] turned out to be 0%. Further, the inhibition at 50 µg/mL in assay [4] was found to be 5%. Further, in assay [6], the inhibition at 100 µg/mL worked out at 10%.
In the same order, the values of `COc1cccc2c1C(=O)c1c(O)c3c(c(O)c1C2=O)C[C@@](O)(C(=O)CO)C[C@@H]3O[C@H]1C[C@H](N)[C@H](O)[C@H](C)O1` [DOXORUBICIN] are 6%, 15% and 50%.
As to `N#Cc1c(-c2ccc(Cl)cc2)cc(-c2cccs2)nc1O[C@@H]1O[C@H](CO)[C@@H](O[C@@H]2O[C@H](CO)[C@H](O)[C@H](O)[C@H]2O)[C@H](O)[C@H]1O`, the zone of inhibition at 1 µg/mL in assay [1] came to 5 mm; in assay [3], 0 mm; in assay [5], 10 mm; in assay [7], 3 mm.
With `CC(=O)OC[C@H]1O[C@@H](Oc2nc(-c3cccs3)cc(-c3ccc(Cl)cc3)c2C#N)[C@H](OC(C)=O)[C@H]1OC(C)=O`, in assay [2], the inhibition at 25 µg/mL is 0%. Moreover, in assay [4], the inhibition at 50 µg/mL amounted to 0%. Also, in assay [6], the inhibition at 100 µg/mL stood at 8%.
For `CC(=O)OC[C@H]1O[C@@H](Oc2nc(-c3cccs3)cc(-c3ccc(Cl)cc3)c2C#N)[C@H](OC(C)=O)[C@@H](OC(C)=O)[C@@H]1OC(C)=O`, the zone of inhibition at 1 µg/mL in assay [1] came out at 8 mm; in assay [3], 3 mm; in assay [5], 13 mm; in assay [7] it was 11 mm. The inhibition at 25 µg/mL in assay [2] stood at 0%. The inhibition at 50 µg/mL in assay [4] worked out at 5%. Moreover, the inhibition at 100 µg/mL in assay [6] was 10%.
For the compound `O=c1[nH]cc(F)c(=O)[nH]1` [FLUOROURACIL], the inhibition at 25 µg/mL in assay [2] turned out to be 0%. Also, the inhibition at 50 µg/mL in assay [4] came to 0%. In addition, the inhibition at 100 µg/mL in assay [6] was found to be 7%.
For `N#Cc1c(-c2ccc(Cl)cc2)cc(-c2cccs2)nc1O[C@@H]1O[C@H](CO)[C@H](O)[C@H](O)[C@H]1O`, the zone of inhibition at 1 µg/mL in assay [1], in assay [3], in assay [5] and in assay [7] was 0 mm throughout.
With `N#Cc1c(-c2ccc(Cl)cc2)cc(-c2cccs2)nc1O[C@@H]1O[C@H](CO)[C@H](O)[C@H]1O`, the zone of inhibition at 1 µg/mL came out at 3 mm in assay [1], 2 mm in assay [3], 9 mm in assay [5] and 3.5 mm in assay [7].
In the same order, the values of `CC1(C)S[C@@H]2[C@H](NC(=O)[C@H](N)c3ccccc3)C(=O)N2[C@H]1C(=O)O` [AMPICILLIN] are 7 mm, 2 mm, 23 mm and 6 mm.

For the origin of these results see ChEMBL document CHEMBL1795304, “Synthesis, antitumor and antimicrobial activities of 4-(4-chlorophenyl)-3-cyano-2-(β-O-glycosyloxy)-6-(thien-2-yl)-nicotinonitrile” (2011).
